From PubChem BioAssay
An excerpt weighted towards active compounds, which were near 4.9% of everything screened.
STAT3 activator: IL-6 driven STAT3 reporter potentiators, primary screen, U3A cells, luciferase, luminescence, MLSCN library; IL-6 STAT3-luciferase reporter; 100% = signal with IL-6 EC80 alone; activation (% of control), % at 5.6 µM; 190,000 compounds, 0.91% hits;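 active means activation above the screen-wide mean of compound activation plus 3 SD, cut at about 130% in these data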;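 further: 0% = background luminescence of wells with medium and substrate only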
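Material: human U3A cells carrying STAT3-luciferase construct. Measured by: reporter luminescence signal. Timing: compound 1 h, then IL-6 6 h at 37 °C.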
NF-kB neuron act: activators of NF-kB expression in neurons, primary screen, cell-based, HTS | human neuronal cells, NF-kB reporter expression; active compounds read high | fold change at 12.5 µM | AID 1239, 2008 | 190,000 compounds, 1.6% hits; in the data active means fold change above about 3.3
APP 5'UTR act: activators of APP 5'UTR luciferase reporter, primary screen, SH-SY5Y cells; activation, % at 2 µM; 190,000 compounds, 1% hits; AID 1276, 2008; SH-SY5Y APP 5'UTR luciferase reporter, luminescence; zero percent = DMSO vehicle wells;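 active means activation above a set limit, based on mean plus 3 SD of controls, cut at about 140% in these data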
STAT3 blocker: IL-6 driven STAT3 reporter inhibitors, primary screen, U3A cells, luciferase, luminescence, MLSCN library. IL-6 STAT3-luciferase reporter; host cell line lacks STAT1. inhibition, % at 5.5 µM. 190,000 compounds, 0.89% hits. AID 862, 2007;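 active means inhibition above the mean inhibition across all screened compounds plus 3 SD, cut at about 44% in these data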;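 further: 0% = DMSO only wells and 100% = 100 µM nifuroxazide control wells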
STAT1 inh: STAT1 signaling inhibitors, primary screen, cell-based, HTS, luciferase reporter. inhibition, % at 5.5 µM. 200,000 compounds, 0.35% hits. NIH 3T3 STAT1-luciferase reporter, IFN-gamma, luminescence;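 active means inhibition above a set limit, the mean inhibition across all tested compounds plus 3 SD, cut at about 34% in these data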;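 further: 0% = IFN-gamma with DMSO and 100% = IFN-gamma with 300 µM nifuroxazide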
STAT1 activator: STAT1 signaling activators, primary screen, cell-based, HTS, luciferase reporter; activation (% of control), % at 5.5 µM; 200,000 compounds, 2.6% hits; AID 932, 2007; NIH 3T3 STAT1-luciferase reporter, IFN-gamma, luminescence; 100% = IFN-gamma alone, no compound;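 active means activation above the screen-wide mean activation plus 3 SD, cut at about 130% in these data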;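 further: raw ratio to IFN-gamma control signal so 100% means no change and 0% no light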
Numbers without * were called inactive; · = no result given.

SMILES | STAT3 activator | NF-kB neuron act | APP 5'UTR act | STAT3 blocker | STAT1 inh | STAT1 activator
Nc1nnc(SCC(=O)c2ccc3ccccc3c2)s1 | 113 | 3.7* | 21 | -7 | -20 | 119
O=C(CSc1ccc(-c2cccc([N+](=O)[O-])c2)nn1)N1CCCC1 | 96 | 1.1 | 17 | 10 | -13 | 108
COc1cnn(-c2ccc(C)cc2)c(=O)c1Cl | 97 | 2 | 24 | 4 | -43 | 141*
O=C(CNC(=O)c1ccc2c(c1)OCCO2)N/N=C/c1cccc(Br)c1 | 90 | 1.4 | 14 | 13 | -8 | 106
Nc1nc(COc2ccc3ccccc3c2)cs1 | 88 | 2.4 | 48 | 17 | -60 | 138*
COc1ccc(NC(=S)Nc2cc(C)ccn2)c(OC)c1 | 141* | 2.4 | · | -44 | -50 | 145*
CCCOC(=O)NC(CC)COC(=O)Nc1cc(C)ccc1C (configuration not stated) | 107 | 0.98 | 17 | 2 | 3 | 98
COc1ccc(Nc2nc(-c3cc4cccc(OC)c4oc3=O)cs2)cc1 | 75 | 1.3 | 24 | 30 | 8 | 92
O=C1c2ccccc2C(=O)N1CCCN1CCN(CCCN2C(=O)c3ccccc3C2=O)CC1 | 103 | · | 0 | -2 | 1 | 99
O=C(C1=C[C@@H](c2coc3ccccc3c2=O)C[C@@H](OCCCCO)O1)N1CCN(Cc2ccc3c(c2)OCO3)CC1 | · | 0.65 | -15 | · | -4 | 105
O=C(c1ccc(CSCc2ccccc2F)o1)N1CCN(c2ccc(N3CCOCC3)nn2)CC1 | 105 | 0.37 | -4 | -8 | 9 | 89
CCn1ccc(C(=O)Nc2ccc(Cl)cn2)n1 | 95 | 2.8 | · | 15 | -34 | 131*
O=[N+]([O-])c1cc(O)c2ncccc2c1 | 128 | 5.8* | -29 | -27 | 5 | 97
CC(=O)Nc1cc2nn(-c3ccccc3)nc2cc1Cl | 89 | 5.3* | 53 | 15 | -34 | 131*
COc1ccc(NC(=O)c2cc3ccccc3o2)cc1 | 105 | 5.3* | 138* | 1 | -48 | 146*
CCOC(=O)/C(=N/O)C1=NC(C)(C)Cc2cc(C)c(C)cc21 | 101 | 0.86 | 5 | 2 | 1 | 100
CCOC(=O)CNC(=O)CSc1nnc(SCC(=O)NCC(=O)OCC)s1 | 102 | 0.95 | 4 | 1 | -2 | 102
Cc1[nH]c2c(C)cccc2c1CC(=O)O | 103 | 1.1 | -12 | 5 | 0 | 98
c1ccc(-c2cc(N3CCCCC3)ncn2)cc1 | 108 | 1.7 | 45 | -6 | -18 | 117
CNc1ccccc1C(=O)OCC(=O)c1ccccc1 | 99 | 1.4 | -4 | -1 | -27 | 124
Nc1ncc(Br)cc1N=Cc1ccccc1 | 92 | 4.7* | 86 | 12 | -55 | 149*
CCC(C)(C)C1CCC(=NNC(=S)Nc2cccnc2)CC1 (configuration not stated) | 102 | 0.86 | 17 | 0 | -8 | 107
CC(NC(=O)Cn1cccc1C(=O)c1ccccc1)c1ccc2c(c1)OCCO2 (configuration not stated) | 108 | 1 | -4 | 3 | -3 | 102
O=C(OCc1nc2ccccc2s1)c1cc2ccccc2oc1=O | 134* | 1.2 | 29 | -46 | -3 | 105
O=C(NC(=S)N1CCCc2ccccc21)c1ccc(Cl)cc1 | 142* | 1 | 48 | -50 | -13 | 111
N=C1N(/N=C/c2ccccc2)C(=Nc2ccccc2)C(=S)N1c1ccccc1 | 98 | 2.3 | 20 | 5 | -39 | 132*
Cc1ccc(C(=O)NC(=S)Nc2ccccc2N2CCCC2)cc1[N+](=O)[O-] | 134* | 0.73 | 18 | -44 | 6 | 95
O=S(=O)(c1ccc(Cl)cc1)N1CCC(O)(CN2CCN(Cc3ccccc3)CC2)CC1 | 96 | 1.4 | -16 | 7 | 1 | 99
Cc1ccc(NC(=O)Nc2cc(C)on2)cc1 | 92 | 1.9 | 67 | 14 | -32 | 130*
